Consider one molecule from the M2OR odorant receptor database.

Details in all cases: stereoisomer not certain
The target of one test is T1, UniProt Q8VGJ5.
T1 sequence (whole entry): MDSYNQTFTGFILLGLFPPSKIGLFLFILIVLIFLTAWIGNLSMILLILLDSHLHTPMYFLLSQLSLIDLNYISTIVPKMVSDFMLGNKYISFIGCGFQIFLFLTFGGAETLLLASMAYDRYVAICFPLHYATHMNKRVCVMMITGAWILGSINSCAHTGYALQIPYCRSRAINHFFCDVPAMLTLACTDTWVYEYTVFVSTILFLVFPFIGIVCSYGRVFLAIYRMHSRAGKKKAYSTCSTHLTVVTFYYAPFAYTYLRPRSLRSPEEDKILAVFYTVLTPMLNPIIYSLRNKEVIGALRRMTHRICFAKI
The gist of the method: (§1)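 Transient luciferase assays in mammalian cell lines were common, though methods varied by source. The values come from published papers and their supplementary material, with extra details from the original authors when needed. Responsive refers to a measured signal the original authors judged statistically different from baseline, and non-responsive (inactive) to the remainder.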

In another test the target is T2, UniProt Q8VGL0.
T2 sequence (whole entry): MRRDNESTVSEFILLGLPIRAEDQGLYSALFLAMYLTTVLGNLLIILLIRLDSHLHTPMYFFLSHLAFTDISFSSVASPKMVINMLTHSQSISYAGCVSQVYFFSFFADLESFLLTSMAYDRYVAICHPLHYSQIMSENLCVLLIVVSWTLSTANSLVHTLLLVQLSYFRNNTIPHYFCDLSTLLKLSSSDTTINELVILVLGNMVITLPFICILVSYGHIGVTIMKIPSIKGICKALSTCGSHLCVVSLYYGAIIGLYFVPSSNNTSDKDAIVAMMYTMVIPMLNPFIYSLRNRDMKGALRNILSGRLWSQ
The method in brief:
as §1

In a further test the target is T3, UniProt Q8VGL7.
T3 sequence (whole entry): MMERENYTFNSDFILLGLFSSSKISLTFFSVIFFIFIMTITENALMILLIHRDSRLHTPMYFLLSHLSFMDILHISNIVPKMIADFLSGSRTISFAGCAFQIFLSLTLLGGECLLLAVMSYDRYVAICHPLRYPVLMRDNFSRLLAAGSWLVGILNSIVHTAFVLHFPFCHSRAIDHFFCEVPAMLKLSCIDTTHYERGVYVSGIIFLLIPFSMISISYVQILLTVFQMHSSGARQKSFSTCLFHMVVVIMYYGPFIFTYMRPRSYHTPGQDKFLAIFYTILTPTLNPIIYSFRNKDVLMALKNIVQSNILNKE
The method in brief: as §1

In a further test the target is T4, UniProt Q8VGM2.
T4 sequence (whole entry): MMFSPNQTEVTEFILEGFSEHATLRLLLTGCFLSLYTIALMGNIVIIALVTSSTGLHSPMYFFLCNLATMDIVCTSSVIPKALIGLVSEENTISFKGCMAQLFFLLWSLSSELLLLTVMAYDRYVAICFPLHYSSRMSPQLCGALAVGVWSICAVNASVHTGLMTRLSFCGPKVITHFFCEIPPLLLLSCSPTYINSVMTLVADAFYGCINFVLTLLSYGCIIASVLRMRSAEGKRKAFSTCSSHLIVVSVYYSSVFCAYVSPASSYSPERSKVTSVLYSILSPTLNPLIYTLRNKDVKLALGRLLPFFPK
The method in brief:
as §1

Another test addresses T5, UniProt Q8VGP6.
T5 sequence (whole entry): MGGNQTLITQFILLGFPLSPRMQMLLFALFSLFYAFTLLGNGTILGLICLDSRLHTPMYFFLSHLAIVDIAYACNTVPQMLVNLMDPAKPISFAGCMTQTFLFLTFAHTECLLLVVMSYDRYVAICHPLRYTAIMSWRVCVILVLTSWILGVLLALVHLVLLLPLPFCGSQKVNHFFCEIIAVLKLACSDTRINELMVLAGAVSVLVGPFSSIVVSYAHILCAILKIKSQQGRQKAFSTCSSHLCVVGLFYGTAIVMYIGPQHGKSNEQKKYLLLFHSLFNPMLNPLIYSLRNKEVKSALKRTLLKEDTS
The gist of the method:
as §1

Another test addresses T6, UniProt Q8VGQ3.
T6 sequence (whole entry): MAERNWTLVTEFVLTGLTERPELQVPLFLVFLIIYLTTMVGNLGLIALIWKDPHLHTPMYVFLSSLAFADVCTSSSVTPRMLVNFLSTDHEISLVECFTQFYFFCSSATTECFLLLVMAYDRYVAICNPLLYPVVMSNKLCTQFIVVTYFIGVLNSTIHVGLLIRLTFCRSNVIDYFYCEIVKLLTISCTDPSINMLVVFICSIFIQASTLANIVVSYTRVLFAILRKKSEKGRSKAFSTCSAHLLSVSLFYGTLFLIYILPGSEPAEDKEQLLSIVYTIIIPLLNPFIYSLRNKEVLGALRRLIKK
The gist of the method:
as §1

In another test the target is T7, UniProt Q8VGT4.
T7 sequence (whole entry): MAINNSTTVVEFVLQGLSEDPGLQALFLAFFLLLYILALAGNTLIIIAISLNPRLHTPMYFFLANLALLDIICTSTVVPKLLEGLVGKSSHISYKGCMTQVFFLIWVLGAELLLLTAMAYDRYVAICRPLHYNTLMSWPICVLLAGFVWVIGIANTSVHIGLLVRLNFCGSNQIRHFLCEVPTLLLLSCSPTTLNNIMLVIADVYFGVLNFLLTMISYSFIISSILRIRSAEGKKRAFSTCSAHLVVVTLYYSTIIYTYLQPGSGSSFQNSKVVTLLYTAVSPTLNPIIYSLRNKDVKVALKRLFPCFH
The method in brief: as §1

The target in another test is T8, UniProt Q8VGV1.
T8 sequence (whole entry): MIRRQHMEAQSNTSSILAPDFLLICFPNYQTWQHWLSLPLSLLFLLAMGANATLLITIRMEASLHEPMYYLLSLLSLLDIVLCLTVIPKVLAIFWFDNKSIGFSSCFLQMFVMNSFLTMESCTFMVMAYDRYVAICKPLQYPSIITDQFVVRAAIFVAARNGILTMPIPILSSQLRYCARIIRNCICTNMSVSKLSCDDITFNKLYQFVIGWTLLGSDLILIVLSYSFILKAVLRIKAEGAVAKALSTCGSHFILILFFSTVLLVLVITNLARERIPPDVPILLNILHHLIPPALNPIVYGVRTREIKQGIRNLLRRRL
The gist of the method:
as §1

The target in the next test is T9, UniProt Q8VGX5.
T9 sequence (whole entry): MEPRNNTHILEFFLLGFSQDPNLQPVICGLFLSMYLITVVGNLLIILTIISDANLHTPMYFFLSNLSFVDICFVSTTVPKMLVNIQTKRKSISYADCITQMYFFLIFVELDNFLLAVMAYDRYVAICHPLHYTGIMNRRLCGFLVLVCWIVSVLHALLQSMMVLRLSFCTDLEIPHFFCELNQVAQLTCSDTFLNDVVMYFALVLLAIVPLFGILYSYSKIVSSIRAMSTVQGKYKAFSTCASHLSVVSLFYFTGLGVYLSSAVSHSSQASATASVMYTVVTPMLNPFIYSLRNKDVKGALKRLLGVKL
The gist of the method:
as §1

In a further test the target is T10, UniProt Q8VGX8.
T10 sequence (whole entry): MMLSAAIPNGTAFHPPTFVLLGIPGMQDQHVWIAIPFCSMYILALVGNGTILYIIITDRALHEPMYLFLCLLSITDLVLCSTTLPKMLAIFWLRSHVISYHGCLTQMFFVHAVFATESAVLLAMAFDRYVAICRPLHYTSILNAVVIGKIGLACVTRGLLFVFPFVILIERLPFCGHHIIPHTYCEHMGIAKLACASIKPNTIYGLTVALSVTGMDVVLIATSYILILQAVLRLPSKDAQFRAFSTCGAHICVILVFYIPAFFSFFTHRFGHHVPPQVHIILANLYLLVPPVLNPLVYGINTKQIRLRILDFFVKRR
The gist of the method: as §1

The next test has as its target T11, UniProt Q8VGY6.
T11 sequence (whole entry): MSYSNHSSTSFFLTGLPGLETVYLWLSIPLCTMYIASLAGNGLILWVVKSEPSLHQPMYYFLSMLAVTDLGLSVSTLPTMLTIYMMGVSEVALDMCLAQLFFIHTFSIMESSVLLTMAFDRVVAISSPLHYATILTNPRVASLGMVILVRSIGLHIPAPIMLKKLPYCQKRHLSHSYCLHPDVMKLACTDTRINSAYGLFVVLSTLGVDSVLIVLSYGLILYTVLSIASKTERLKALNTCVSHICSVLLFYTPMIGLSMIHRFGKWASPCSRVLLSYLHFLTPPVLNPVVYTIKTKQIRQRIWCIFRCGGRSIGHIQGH
The method in brief: as §1

Another test addresses T12, UniProt Q8VGZ2.
T12 sequence (whole entry): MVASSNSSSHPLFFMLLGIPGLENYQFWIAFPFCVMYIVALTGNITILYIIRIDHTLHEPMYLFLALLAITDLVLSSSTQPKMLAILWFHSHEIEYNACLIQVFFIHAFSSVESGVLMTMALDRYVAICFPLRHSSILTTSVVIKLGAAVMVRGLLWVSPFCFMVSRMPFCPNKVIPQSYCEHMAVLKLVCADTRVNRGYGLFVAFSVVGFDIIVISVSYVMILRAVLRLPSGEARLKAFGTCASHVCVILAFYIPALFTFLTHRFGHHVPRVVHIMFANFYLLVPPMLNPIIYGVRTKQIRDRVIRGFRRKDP
The method in brief: as §1

Another test has as its target T13, UniProt Q8VGZ7.
T13 sequence (whole entry): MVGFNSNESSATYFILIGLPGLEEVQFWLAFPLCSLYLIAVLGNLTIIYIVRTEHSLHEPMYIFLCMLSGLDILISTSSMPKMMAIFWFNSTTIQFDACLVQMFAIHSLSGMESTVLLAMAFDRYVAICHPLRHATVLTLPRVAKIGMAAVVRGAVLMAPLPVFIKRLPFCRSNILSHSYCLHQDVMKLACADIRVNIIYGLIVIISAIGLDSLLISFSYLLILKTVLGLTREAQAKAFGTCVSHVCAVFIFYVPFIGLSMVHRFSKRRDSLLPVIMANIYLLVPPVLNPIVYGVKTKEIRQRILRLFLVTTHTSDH
The gist of the method:
as §1

The next test has as its target T14, UniProt Q8VH10.
T14 sequence (whole entry): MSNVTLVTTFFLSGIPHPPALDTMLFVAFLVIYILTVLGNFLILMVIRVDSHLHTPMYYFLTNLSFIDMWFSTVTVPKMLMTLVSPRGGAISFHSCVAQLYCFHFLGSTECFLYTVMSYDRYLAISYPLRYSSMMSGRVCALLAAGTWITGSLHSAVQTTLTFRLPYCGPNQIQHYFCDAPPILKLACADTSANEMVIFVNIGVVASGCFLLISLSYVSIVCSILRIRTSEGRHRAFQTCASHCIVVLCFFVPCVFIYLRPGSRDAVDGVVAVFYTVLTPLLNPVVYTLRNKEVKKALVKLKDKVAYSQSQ
The method in brief:
as §1

Another test concerns the target T15, UniProt Q8VH20.
T15 sequence (whole entry): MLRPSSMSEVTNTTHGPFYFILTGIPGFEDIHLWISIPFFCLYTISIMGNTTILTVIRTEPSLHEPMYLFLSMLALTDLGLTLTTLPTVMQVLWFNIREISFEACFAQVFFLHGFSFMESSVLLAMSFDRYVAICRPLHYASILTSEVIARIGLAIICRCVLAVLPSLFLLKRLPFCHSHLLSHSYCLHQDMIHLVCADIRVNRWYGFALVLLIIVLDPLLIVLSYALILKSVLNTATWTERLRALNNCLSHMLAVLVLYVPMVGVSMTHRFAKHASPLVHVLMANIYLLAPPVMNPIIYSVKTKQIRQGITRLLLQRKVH
The method in brief: as §1
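Also: active if original authors judged signal statistically different from baseline.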

Take `CCC1CCC(=O)O1` (stereo not given): in the test with UniProt Q8VGJ5, the “odorant receptor agonist call” value is “active”. For the same molecule, the “odorant receptor agonist call” value in the test with UniProt Q8VGL0, with UniProt Q8VGL7, with UniProt Q8VGM2, with UniProt Q8VGP6, with UniProt Q8VGQ3 and with UniProt Q8VGT4 was “inactive” each time. Further, the “odorant receptor agonist call” value in the test with UniProt Q8VGV1, in the test with UniProt Q8VGX5, with UniProt Q8VGX8, in the test with UniProt Q8VGY6, in the test with UniProt Q8VGZ2 and with UniProt Q8VGZ7 was “inactive” throughout. Besides, the “odorant receptor agonist call” value in the test with UniProt Q8VH10 and in the test with UniProt Q8VH20 was “inactive” in each case.
